# Compound activity (PubChem)
# CXCR6 block: CXCR6 receptor inhibitors, primary screen, cell-based, beta-arrestin, luminescence, CHO-K1 PathHunter, 1536-well; C-X-C chemokine receptor type 6 (Homo sapiens), O00574; inhibition, % at 20 µM; 360,000 tested, 0.36% active; AID 602244, 2012; in the data active = inhibition above about 34%, passing the limit was not always enough;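 note: antagonist mode with CXCL16 agonist at 10 nM final; 0% = 10 nM CXCL16 with DMSO and 100% = unstimulated wells without agonist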
# Target sequence (O00574 whole entry, looked up): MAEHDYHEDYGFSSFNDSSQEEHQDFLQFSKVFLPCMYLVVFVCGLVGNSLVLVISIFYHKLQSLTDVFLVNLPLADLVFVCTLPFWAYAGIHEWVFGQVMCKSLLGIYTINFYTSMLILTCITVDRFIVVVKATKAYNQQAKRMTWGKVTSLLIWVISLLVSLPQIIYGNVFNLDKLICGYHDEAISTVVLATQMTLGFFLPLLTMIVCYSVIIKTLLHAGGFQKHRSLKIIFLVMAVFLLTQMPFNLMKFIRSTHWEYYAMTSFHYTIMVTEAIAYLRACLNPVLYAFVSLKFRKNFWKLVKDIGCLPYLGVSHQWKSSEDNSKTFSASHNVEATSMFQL
# APJ ag: agonists of human apelin receptor APJ, primary screen, CHO-K1 cells, PathHunter beta-arrestin, luminescence. activation, % at 20 µM. P35414. 0% DMSO wells, 100% apelin. 330,000 tested, 0.11% active. AID 2520, 2010;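 active = activation more than six SD over the plate average, tested at 20 µM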;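 note: 0% = DMSO alone and 100% = apelin-13 at 10 nM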
#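 Assay system: engineered CHO-K1 APJ arrestin reporter cells; Amount: 1000 CHO-K1 reporter cells seeded per well; Dosing: one dose, 20 µM compound, 1% DMSO; Times: compound stimulation 90 min at 25 °C, detection 60 min; Measured by: luminescent beta-gal fragment complementation, chemiluminescent substrate; Read-out: APJ–arrestin association signal; Controls: DMSO vs Apelin-13 10 nM.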
# B2AR ag: beta2AR agonists driving receptor internalization, primary screen, cell-based, FAP fluorogen, flow cytometry; Beta-2 adrenergic receptor (Homo sapiens), P07550; Am2.2-beta2AR cells; response, % (no concentration beside the values); 340,000 tested, 0.43% active;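 active = response above a set limit, near 3 SD of response in nonfluorescent compounds, cut at about 42% in these data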
# EBI2 block: EBI2 receptor antagonists, beta-arrestin recruitment, primary screen, cell-based, luminescence, 7a,25-OHC stimulation, uHTS; 7a,25-OHC stimulated; G-protein coupled receptor 183 (Homo sapiens), P32249; inhibition, % at 5 µM; 360,000 tested, 0.81% active; AID 651636, 2012; in the data active = inhibition above about 38%;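 note: enzyme fragment complementation signal reports receptor beta-arrestin coupling in cells; 0% = agonist plus DMSO wells and 100% = wells without agonist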
# Target sequence (P32249 whole entry, looked up, the tested form may be a part): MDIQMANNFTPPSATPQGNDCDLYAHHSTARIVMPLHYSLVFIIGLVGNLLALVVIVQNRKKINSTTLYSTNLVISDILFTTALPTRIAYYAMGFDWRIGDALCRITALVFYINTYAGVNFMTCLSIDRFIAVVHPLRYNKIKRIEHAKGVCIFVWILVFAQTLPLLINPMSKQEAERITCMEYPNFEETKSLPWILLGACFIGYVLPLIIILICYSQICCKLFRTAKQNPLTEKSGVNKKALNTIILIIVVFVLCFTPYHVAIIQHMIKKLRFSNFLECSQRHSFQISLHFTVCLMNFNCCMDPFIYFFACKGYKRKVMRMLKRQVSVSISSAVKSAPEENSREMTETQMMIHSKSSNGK
# CCR6 antagonist: CCR6 receptor antagonists, primary screen, cell-based, CHO-K1, luminescence, beta-arrestin, uHTS; C-C chemokine receptor type 6 (Homo sapiens), P51684; 340,000 tested, 0.49% active; CHO-K1 CCR6 PathHunter beta-arrestin, CCL20-stimulated; inhibition, % at 20 µM; AID 493098, 2011;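 active = compounds whose inhibition of the agonist-driven luminescence signal at 20 µM reaches about 50%, limit read from the data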;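 note: cells stimulated with CCL20 at 14 nM final; plate controls were DMSO with CCL20 for no effect and DMSO without agonist for full effect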
# APJ antagonist: antagonists of human apelin receptor APJ, primary screen, CHO-K1 cells, beta-arrestin complementation, luminescence | inhibition, % at 20 µM | 330,000 tested, 0.32% active | AID 2521, 2010;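 active = inhibition above about 40% at 20 µM, limit read from the data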;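 note: cells challenged with 10 nM apelin-13 agonist together with compound; plate controls were apelin-13 plus DMSO wells for no effect and DMSO wells lacking apelin-13 for full effect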
# EBI2 antag conf: EBI2 antagonist hit retest, beta-arrestin, confirmation, cell-based, single concentration, luminescence, 7a,25-OHC stimulation. 7a,25-OHC antagonism. shares compounds with EBI2 block. AID 651997, 2013. inhibition, % at 5 µM. 2,400 tested, 29% active;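 active = inhibition of at least 50%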
# EBI2 agonist: EBI2 agonist activity of antagonist hits, confirmation, counter-screen for EBI2 antagonist project, cell-based, single concentration, agonist mode, luminescence; 2,400 tested, under 10 active; EBI2-expressing cells, 60 min; 0% vehicle, 100% 7α,25-dihydroxycholesterol control; shares compounds with EBI2 block; activation, % at 5 µM;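 active = activation of at least 50%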
# bGal cs: E. coli beta-galactosidase enzyme inhibition, confirmation, counter-screen for EBI2 antagonist project, biochemical, luminescence, single concentration; shares compounds with EBI2 block; 2,400 tested, 1% active; purified beta-galactosidase, luminescent Galacton Star, 15 min; inhibition, % at 5 µM;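 active = replicate-average signal at least 3 plate SD below neutral wells, shown as high inhibition, flagging enzyme-inhibiting false positives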;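 note: 0% = DMSO wells with enzyme and 100% = wells lacking enzyme; higher means stronger loss of beta-gal luminescence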
# * marks the source's active call; other numbers are inactive results; nt = not tested or not shown; ! = a repeat was not active. The list is not random: actives were taken first. Their share in the collection is about 1.8%.
SMILES,CXCR6 block,APJ ag,B2AR ag,EBI2 block,CCR6 antagonist,APJ antagonist,EBI2 antag conf,EBI2 agonist,bGal cs
Cc1cc(NC(=O)CCC(=O)N(Cc2cccs2)C(C)(C)C(=O)NC2CCCCC2)no1,10,-1,-7,-10,9,-8,nt,nt,nt
COc1ccccc1NC(=O)NC1(C(=O)N2CCN(C)CC2)CCCCC1,-5,-2,-4,-2,9,6,nt,nt,nt
CCOC(=O)C1=C(C)N(C)C(=S)NC1c1cc(OC)ccc1OC (centres undefined),1,0,-2,-4,16,-17,nt,nt,nt
Cc1ccc(-c2csc(N/N=C/c3ccco3)n2)cc1,-8,5,-4,-10,-13,0,nt,nt,nt
CC(=NCCc1c(C)[nH]c2ccc(OCc3ccccc3)cc12)C1=C(O)CC(c2ccccc2)CC1=O (centres undefined),9,0,-4,46*,8,7,25,0,5
O=C(Oc1ccc(/C=N/NC(=O)c2ccco2)cc1)c1ccccc1,-11,-2,-3,-51,1,-4,nt,nt,nt
CCOc1ccc(NC(=S)Nc2ccc(Br)cc2Cl)cc1,10,-3,4,68*,14,-5,43,2,-2
COc1ccc(/C=C/CN2CCC(C(=O)NC(c3ccc(F)cc3)c3ccc4ccccc4n3)CC2)cc1 (centres undefined),10,nt,nt,60*,nt,nt,26,-1,-6
COc1ccc(-c2cc(C(=O)NCc3cccc(C(F)(F)F)c3)[nH]n2)c(C)c1,1,nt,nt,-1,nt,nt,nt,nt,nt
COc1ccc(C2CCCN2C(=O)Nc2ccc(Cl)cc2)cc1OC (centres undefined),-6,-2,1,59*,11,0,49,1,6
O=C(c1[nH]c(C(F)(F)F)nc1-c1ccccc1)N1CCN(c2cccc(C(F)(F)F)n2)CC1,-6,nt,nt,4,nt,nt,nt,nt,nt
Cc1cc(C)cc(C(=O)OCC(=O)NCc2ccco2)c1,1,1,6,4,14,-17,nt,nt,nt
COc1cccc(Oc2cnc(N)nc2-c2ccc(OC)cc2O)c1,0,-10,-8,52*,-14,-7,48,3,6
Nc1nc(N)c2cc([N+](=O)[O-])ccc2n1,1,nt,1,11,-1,nt,nt,nt,nt
CCOCCCNC(=O)C(NC(=O)Cc1cccs1)c1ccc(OC)cc1 (centres undefined),3,-3,2,-11,-10,12,nt,nt,nt
Cc1ccc(CNC(=O)c2cc3c(s2)CN(Cc2ccccc2)C3)cc1,2,-5,2,66*,10,6,35,1,6
CCOC(=O)N1CCN(C(=O)c2ccc3[nH]c(C)c(C)c3c2)CC1,6,0,-3,35,2,4,nt,nt,nt
CC(=O)Nc1ccccc1OCC(=O)N(Cc1ccccc1)C(C)C,-10,-1,-1,1,17,9,nt,nt,nt
COc1ccc(NC(=O)/C(C#N)=C/c2c(C)nn(-c3ccc(F)cc3)c2Cl)cc1Cl,6,3,20,60*,19,-18,43,1,5
COc1ccc(C(=O)NCCc2nnc3ccc(SCC(=O)Nc4ccccc4F)nn23)cc1,6,-1,-3,-13,7,1,nt,nt,nt
COc1cc2oc(=O)cc(CN(Cc3ccccc3)Cc3ccccc3)c2cc1Cl,12,nt,nt,45*,nt,nt,38,-1,-2
Cc1ccc(NC(=O)c2ccccc2)cc1,2,6,-3,-1,1,7,nt,nt,nt
Cc1ccc(OCC(=O)N2CCN(S(C)(=O)=O)CC2)cc1,-15,0,0,-1,5,-4,nt,nt,nt
COc1cccc(Oc2nc(-c3ccncc3)nc3ccccc23)c1,6,1,15,44*,10,-11,5,1,9
CC(C)C[C@@H](CN1CCC[C@@H]1CN1C(=S)NC[C@@H]1Cc1ccc(O)cc1)N1C[C@H](Cc2ccc(O)cc2)N(CC2CCCCC2)C1=S,1,nt,nt,89*,nt,nt,42,-1,-11
SMILES,CXCR6 block,APJ ag,B2AR ag,EBI2 block,CCR6 antagonist,APJ antagonist,EBI2 antag conf,EBI2 agonist,bGal cs
CCn1c(C(=O)OC)cc2c1ccn2-c1ccc(F)cc1,5,-4,0,46*,16,18,20,-1,-8
C=C(C)C1Cc2c(C)nn(-c3cccc4ccccc34)c2C1 (centres undefined),-3,-2,-7,32*,10,17,41,-1,8
O=C(/C=C/c1ccc(Cl)cc1)N1CCN(c2c(Cl)cccc2[N+](=O)[O-])CC1,10,-6,0,98*,15,3,91*,1,3
COc1ccc(OCc2nnc(SCC(=O)NC3CCCCC3)o2)cc1,3,-4,1,11,11,-5,nt,nt,nt
COc1cc(OC)c(C=NNC(=S)NC23CC4CC(CC(C4)C2)C3)c(OC)c1,9,nt,3,54*,20,nt,12,0,-5
COc1ccc(NC(=S)Nc2ccccc2)cc1,3,-2,-3,39*!,7,12,9,3,7
Cc1ccc(OCC(=O)N2CCN(C(=O)c3cccc(F)c3)CC2)cc1,2,-2,-1,84*,2,9,49,2,5
COc1ccc(-c2cc(C(=O)N3CCN(C(=O)c4ccco4)CC3)[nH]n2)cc1,1,-5,-13,33,-12,7,nt,nt,nt
Cc1ccc(OCC(=O)N2CCN(C(=O)c3ccncc3)CC2)cc1,-2,-1,-8,44*,-6,2,27,2,4
COCCCNC(=O)CC1C[C@H](C(=O)N2CCOCC2)[C@@]2(C)c3[nH]c4ccc(OC)cc4c3CCN2C1=O (some centres undefined),-5,nt,-1,-10,3,nt,nt,nt,nt
